# From ChEMBL document CHEMBL1124558, “Differential effects of a series of hydroxamic acid derivatives on 5-lipoxygenase and cyclooxygenase from neutrophils and 12-lipoxygenase from platelets and their in vivo effects on inflammation and anaphylaxis” (J Med Chem, 1989)
# Tests used:
# [1] = molecular target: T1, Cysteinyl leukotriene receptor 1 (Cavia porcellus, UniProt Q2NNR5); test: Activity to bind against [3H]LTD4 radioligand in guinea pig
# T1 sequence (Q2NNR5 whole entry): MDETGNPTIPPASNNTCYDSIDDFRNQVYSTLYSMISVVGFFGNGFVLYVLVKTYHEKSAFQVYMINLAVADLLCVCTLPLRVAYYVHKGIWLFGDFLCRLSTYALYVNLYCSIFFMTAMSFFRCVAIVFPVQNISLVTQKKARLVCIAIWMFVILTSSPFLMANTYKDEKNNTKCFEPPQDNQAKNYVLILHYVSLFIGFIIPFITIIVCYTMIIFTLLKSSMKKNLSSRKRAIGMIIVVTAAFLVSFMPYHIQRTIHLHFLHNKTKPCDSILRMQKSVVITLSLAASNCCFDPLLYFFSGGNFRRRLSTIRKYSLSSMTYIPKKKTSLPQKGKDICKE
# Cyclooxygenase [2] = molecular target: T2, Cyclooxygenase (Rattus norvegicus, UniProt P35355+Q63921); test: In vitro inhibitory activity against rat polymorphonuclear leukocyte cyclooxygenase; format: protein assay
# T2 sequence (P35355 whole entry): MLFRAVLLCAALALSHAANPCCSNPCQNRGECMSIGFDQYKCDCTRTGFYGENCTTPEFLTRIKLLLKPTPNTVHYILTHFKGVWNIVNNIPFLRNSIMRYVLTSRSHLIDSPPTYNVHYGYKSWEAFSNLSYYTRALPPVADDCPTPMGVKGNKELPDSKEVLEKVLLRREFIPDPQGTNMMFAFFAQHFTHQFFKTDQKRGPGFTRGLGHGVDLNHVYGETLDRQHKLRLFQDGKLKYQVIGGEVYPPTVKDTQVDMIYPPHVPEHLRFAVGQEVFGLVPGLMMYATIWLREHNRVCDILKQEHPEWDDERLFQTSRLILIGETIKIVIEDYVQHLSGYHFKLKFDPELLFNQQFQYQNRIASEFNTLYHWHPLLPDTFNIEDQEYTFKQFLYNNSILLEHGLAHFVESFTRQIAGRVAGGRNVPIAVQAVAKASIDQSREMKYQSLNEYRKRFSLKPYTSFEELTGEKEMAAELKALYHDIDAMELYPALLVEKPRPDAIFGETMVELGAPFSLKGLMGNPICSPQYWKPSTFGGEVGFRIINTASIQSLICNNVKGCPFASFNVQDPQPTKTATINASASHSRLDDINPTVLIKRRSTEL
# T2 sequence (Q63921 whole entry): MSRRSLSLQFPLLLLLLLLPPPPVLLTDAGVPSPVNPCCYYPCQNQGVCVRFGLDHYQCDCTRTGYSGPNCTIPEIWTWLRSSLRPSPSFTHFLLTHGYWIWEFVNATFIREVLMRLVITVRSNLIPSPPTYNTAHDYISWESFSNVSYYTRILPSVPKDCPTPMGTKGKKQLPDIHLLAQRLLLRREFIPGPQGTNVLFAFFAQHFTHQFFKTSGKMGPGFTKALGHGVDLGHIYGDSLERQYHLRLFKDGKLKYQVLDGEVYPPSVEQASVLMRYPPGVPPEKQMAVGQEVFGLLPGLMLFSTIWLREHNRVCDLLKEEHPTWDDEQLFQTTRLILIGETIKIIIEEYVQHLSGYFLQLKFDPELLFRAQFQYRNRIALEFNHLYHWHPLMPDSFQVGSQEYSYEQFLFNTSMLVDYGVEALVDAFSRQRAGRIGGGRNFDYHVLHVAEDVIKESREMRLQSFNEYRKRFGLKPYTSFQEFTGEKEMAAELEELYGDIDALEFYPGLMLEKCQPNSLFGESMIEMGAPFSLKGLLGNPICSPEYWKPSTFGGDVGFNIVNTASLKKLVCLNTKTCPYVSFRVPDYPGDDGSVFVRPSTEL
# In short: (§1)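 Glycogen-elicited peritoneal PMNs from Sprague-Dawley rats were homogenized at 0 °C in 0.1 M Tris-HCl pH 8.2 with 10 μM NDGA. Compound (DMSO ≤0.1%) was preincubated 5 min at 37 °C, then 8 μM [14C]arachidonic acid with 4 mM glutathione and epinephrine was added for 10 min. TxB2 and PGF2α were measured by TLC and scintillation counting.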
# Cavia porcellus [3] = test: In vivo inhibitory activity against guinea pig systemic anaphylaxis when administered a compound dose (60 mg/kg) perorally; format: functional; settings: po
# In short: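 Male Hartley guinea pigs sensitised ip with ovalbumin (2.7 mg/kg) plus LPS adjuvant, then challenged 2 weeks later with 1% ovalbumin aerosol for 30 s. Pretreated with pyrilamine, indomethacin and propranolol 20 min before challenge. Compound given in PEG 400 1 h before challenge.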
# Cyclooxygenase [4] = molecular target: T2, Cyclooxygenase; test: In vitro inhibitory activity against polymorphonuclear leukocyte cyclooxygenase; format: protein assay; in short: as §1
# Cavia porcellus [5] = organism: Cavia porcellus; test: Inhibitory activity against Leukotriene-D4 induced contractions; format: functional
# Cavia porcellus [6] = organism: Cavia porcellus; test: Inhibitory activity against Leukotriene C4 induced contractions; format: functional
# Mus musculus = test: In vivo inhibition of mouse ear inflammation; format: functional; set-up: concentration or dose not given beside the values
# In short: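 Compound or ethanol vehicle applied topically to one ear of male DBA/2J mice 60 min before arachidonic acid (2 mg/ear). […] Groups of 5 mice.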
# [7] = molecular target: T3, Cyclooxygenase (Rattus norvegicus) (UniProt P35355+Q63921); test: (§2) In vitro inhibitory activity against rat polymorphonuclear leukocyte Prostaglandin G/H synthase at 100 uM; format: functional; in short: as §1
# [8] = molecular target: T4, Polyunsaturated fatty acid 5-lipoxygenase (Homo sapiens, UniProt P09917); test: In vitro inhibition of polymorphonuclear leukocyte derived human 5-lipoxygenase
# T4 sequence (P09917 whole entry): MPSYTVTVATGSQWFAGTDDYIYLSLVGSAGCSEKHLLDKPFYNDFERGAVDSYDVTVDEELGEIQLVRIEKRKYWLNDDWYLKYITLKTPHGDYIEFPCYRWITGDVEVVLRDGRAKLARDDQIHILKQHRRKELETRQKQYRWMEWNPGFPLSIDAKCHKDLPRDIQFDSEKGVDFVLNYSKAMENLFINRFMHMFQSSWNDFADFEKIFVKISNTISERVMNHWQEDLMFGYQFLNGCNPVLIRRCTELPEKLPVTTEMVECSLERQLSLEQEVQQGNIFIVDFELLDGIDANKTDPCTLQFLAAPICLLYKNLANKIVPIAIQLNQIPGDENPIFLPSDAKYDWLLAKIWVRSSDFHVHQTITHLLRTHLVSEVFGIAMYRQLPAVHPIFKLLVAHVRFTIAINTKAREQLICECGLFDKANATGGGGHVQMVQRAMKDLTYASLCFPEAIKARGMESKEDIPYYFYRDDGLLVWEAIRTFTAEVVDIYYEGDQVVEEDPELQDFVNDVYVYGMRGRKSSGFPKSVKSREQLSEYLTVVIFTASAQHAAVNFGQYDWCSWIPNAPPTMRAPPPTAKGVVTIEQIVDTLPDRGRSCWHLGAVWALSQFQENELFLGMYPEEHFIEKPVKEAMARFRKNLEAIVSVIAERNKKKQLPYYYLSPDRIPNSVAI
# In short: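 PMNs from venous blood of healthy volunteers, isolated by dextran sedimentation and Percoll gradient (>90% pure) and held in Ca/Mg PBS with 1 mg/mL glucose and 1 μM indomethacin. Challenged with calcium ionophore and [14C]arachidonic acid for 3 min. 5-HETE measured by TLC and scintillation counting; IC50 read graphically.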
# [9] = molecular target: T5, Polyunsaturated fatty acid 5-lipoxygenase (Rattus norvegicus, UniProt P12527); test: In vitro inhibition of rat polymorphonuclear leukocyte 5-lipoxygenase
# T5 sequence (P12527 whole entry): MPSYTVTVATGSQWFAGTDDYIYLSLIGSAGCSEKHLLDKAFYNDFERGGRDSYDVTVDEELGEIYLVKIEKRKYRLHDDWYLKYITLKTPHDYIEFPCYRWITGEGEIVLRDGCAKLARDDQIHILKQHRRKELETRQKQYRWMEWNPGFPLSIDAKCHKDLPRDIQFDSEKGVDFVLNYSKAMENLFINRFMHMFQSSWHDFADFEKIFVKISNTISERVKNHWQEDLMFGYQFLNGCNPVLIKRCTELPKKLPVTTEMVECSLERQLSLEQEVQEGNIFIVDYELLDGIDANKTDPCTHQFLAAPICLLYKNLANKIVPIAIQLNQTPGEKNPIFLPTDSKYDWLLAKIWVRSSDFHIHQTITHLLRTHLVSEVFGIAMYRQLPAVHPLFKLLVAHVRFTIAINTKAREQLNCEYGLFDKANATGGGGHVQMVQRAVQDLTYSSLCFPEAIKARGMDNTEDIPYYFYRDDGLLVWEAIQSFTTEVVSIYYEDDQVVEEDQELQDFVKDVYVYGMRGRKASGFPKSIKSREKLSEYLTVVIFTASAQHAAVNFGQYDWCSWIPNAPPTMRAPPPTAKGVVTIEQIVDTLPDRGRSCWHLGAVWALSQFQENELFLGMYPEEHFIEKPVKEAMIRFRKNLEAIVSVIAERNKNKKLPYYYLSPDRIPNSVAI
# In short: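 Intact glycogen-elicited peritoneal PMNs pooled from 4–5 Sprague-Dawley rats (250 g), preincubated 5 min at 30 °C with compound in DMSO (≤0.1% final) plus 1 μM indomethacin. Challenge with [14C]arachidonic acid (4 μM) and A23187 (0.8 μM) for 3 min. Extraction, TLC, 5-HETE by scintillation counting.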
# [10] = molecular target: T6, Arachidonate 12-lipoxygenase (Rattus norvegicus) (UniProt Q02759); test: In vitro inhibitory activity against rat platelet 12-lipoxygenase at 100 uM
# T6 sequence (whole entry): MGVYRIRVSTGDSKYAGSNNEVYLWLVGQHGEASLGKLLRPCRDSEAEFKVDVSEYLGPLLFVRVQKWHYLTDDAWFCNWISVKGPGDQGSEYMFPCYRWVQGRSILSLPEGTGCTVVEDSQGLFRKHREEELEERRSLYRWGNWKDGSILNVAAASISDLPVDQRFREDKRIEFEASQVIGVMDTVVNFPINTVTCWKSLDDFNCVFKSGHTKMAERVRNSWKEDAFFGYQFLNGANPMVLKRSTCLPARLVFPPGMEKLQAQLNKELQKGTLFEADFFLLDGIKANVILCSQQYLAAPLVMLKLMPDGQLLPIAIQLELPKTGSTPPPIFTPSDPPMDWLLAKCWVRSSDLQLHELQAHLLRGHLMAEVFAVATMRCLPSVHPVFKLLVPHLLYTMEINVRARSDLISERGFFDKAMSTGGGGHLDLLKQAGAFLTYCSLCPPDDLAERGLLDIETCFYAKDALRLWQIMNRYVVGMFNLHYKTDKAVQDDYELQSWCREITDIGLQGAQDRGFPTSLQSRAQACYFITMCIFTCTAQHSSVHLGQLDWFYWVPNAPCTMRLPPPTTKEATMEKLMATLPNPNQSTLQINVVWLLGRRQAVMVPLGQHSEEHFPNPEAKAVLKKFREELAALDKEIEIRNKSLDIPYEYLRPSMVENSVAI
# In short: (§3)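 Cell-free cytosolic 12-lipoxygenase from Sprague-Dawley rat platelets (0.4 mg/mL), preincubated 5 min at 30 °C with compound in DMSO (≤0.1% final), 25 mM Tris pH 7.4, 1 μM indomethacin, 100 μM glutathione; reaction started with 6 μM [14C]arachidonic acid and quenched with citric acid/NDGA after 3 min. 12-HETE isolated by TLC and counted by scintillation; % inhibition, duplicate.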
# [11] = test system: 5-lipoxygenase (Cavia porcellus); test: In vitro inhibitory activity against polymorphonuclear leukocyte 5-lipoxygenase using guinea pig supernatant at 10 uM
# [12] = molecular target: T3, Cyclooxygenase (Rattus norvegicus); test: In vitro inhibitory activity against rat polymorphonuclear leukocyte Prostaglandin G/H synthase at 30 uM; format: protein assay
# In short: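 Homogenate of glycogen-elicited rat peritoneal PMNs in 0.1 M Tris-HCl pH 8.2 with 10 μM NDGA, preincubated 5 min at 37 °C with compound (≤0.1% DMSO). [14C]arachidonic acid (8 μM) added with 4 mM glutathione and epinephrine; 10 min reaction. TxB2 and PGF2α separated by TLC and counted.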
# [13] = molecular target: T7, Polyunsaturated fatty acid 5-lipoxygenase (Homo sapiens) (UniProt P09917); test: In vitro inhibitory activity against polymorphonuclear leukocyte 5-lipoxygenase in human cell at 10 uM
# T7 sequence (whole entry): T4 sequence (P09917 whole entry)
# In short: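 Human PMNs from venous blood of a healthy volunteer (EDTA) were purified by dextran sedimentation, a Percoll gradient and NH4Cl red-cell lysis (>90% pure). They were held in Ca/Mg PBS with 1 mg/mL glucose and 1 μM indomethacin, then challenged with A23187 (0.8 μM) and [14C]arachidonic acid (4 μM) for 3 min. 5-HETE was measured by TLC and scintillation counting.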
# [14] = molecular target: T6, Arachidonate 12-lipoxygenase (Rattus norvegicus); test: In vitro inhibitory activity against rat platelet 12-lipoxygenase at 10 uM; in short: as §3
# [15] = test system: 5-lipoxygenase (Cavia porcellus); test: Inhibitory activity against polymorphonuclear leukocyte 5-lipoxygenase using guinea pig supernatant at 10 uM
# [16] = molecular target: T3, Cyclooxygenase (Rattus norvegicus); test: as §2; format: protein assay; in short: as §1
structure (smiles),measurement,setting,value
CN(O)C(=O)Cc1ccc(OCc2ccccc2)cc1,Ki,[1],> 100 µM
same,IC50,Cyclooxygenase [2],9 µM
same,inhibition in vivo at 60 mg/kg,Cavia porcellus [3],83%
same,IC50,Cyclooxygenase [4],< 10 µM
same,IC50,Cavia porcellus [5],5 µM
same,IC50,Cavia porcellus [6],4.2 µM
same,Inhibition,Mus musculus,65%
O=C(Cc1ccc(OCc2ccccc2)cc1)N(O)Cc1ccccc1,inhibition,[7],32%
same,IC50,[8],0.12 µM
same,Inhibition,Mus musculus,37%
same,IC50,[9],0.1 µM
same,inhibition,[10],47%
O=C(Cc1ccc(OCc2ccccc2)cc1)N(Cc1ccccc1)OCc1ccccc1,inhibition,[11],< 10%
same,inhibition,[12],24%
same,inhibition,[13],22%
same,inhibition,[14],< 10%
O=C(CCCc1ccccc1)NCCc1ccccc1,inhibition,[15],12%
same,inhibition,[16],< 10%
same,inhibition,[13],< 10%
same,inhibition,[14],< 10%
